Reference: ChEMBL document CHEMBL1687766, “In vitro activity of the new multivalent glycopeptide-cephalosporin antibiotic TD-1792 against vancomycin-nonsusceptible Staphylococcus isolates” (Antimicrob Agents Chemother, 2010)
Converted amounts (≈) assume the structure as drawn.

Experiments:
Format in all cases: functional
Staphylococcus aureus [1] = assay: Antimicrobial activity against vancomycin-heteroresistant Staphylococcus aureus after 24 hrs by microdilution method in presence of 50% human serum
Procedure, shortened: (§1)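 Broth microdilution per CLSI, inoculum 5 × 10^5 CFU/ml, 24 h at 35°C, in duplicate. Medium was 50% (vol/vol) human serum plus 50% broth, final 25 SMHB for TD-1792 and 50 SMHB for daptomycin. Serum was heated 56°C for 1 h and filtered through 0.8, 0.5 and 0.22 μm. MBC by plating clear wells on BHI agar.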

Staphylococcus aureus [2] = assay: Ratio of MIC for vancomycin-intermediate Staphylococcus aureus isolate MU50 in presence of 50% human serum to MIC for vancomycin-intermediate Staphylococcus aureus isolate MU50
Procedure, shortened: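 Ratio of the broth microdilution MIC (5 × 10^5 CFU/ml, 24 h, 35°C, duplicate) measured in 50% heat-treated human serum/supplemented Mueller-Hinton broth to the MIC measured in supplemented broth alone.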

Staphylococcus aureus [3] = assay: Antimicrobial activity against vancomycin-intermediate Staphylococcus aureus isolate MU50 assessed as bacterial count at 4 times MIC after 24 hrs by colony counting method
Procedure, shortened: (§2)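 24-h time-kill run in triplicate in supplemented Mueller-Hinton broth (12.5 μg/ml Mg, 25 μg/ml Ca), adjusted to 1.1–1.3 mM Ca for daptomycin. […] Samples were taken at 0, 1, 4, 8 and 24 h and counted on BHI agar after 24 h at 35°C. Value is log10 CFU/ml change from baseline at 24 h.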

Staphylococcus aureus [4] = assay: Antimicrobial activity against vancomycin-intermediate Staphylococcus aureus isolate MU50 assessed as bacterial count at 16 times MIC after 24 hrs by colony counting method
Procedure, shortened: (§3)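 Time-kill in triplicate. Mid-exponential culture (OD600 ~0.3) diluted in supplemented Mueller-Hinton broth to 5 × 10^6 CFU/ml. Daptomycin was run at physiologic calcium, 1.1 to 1.3 mM. […] Samples at 0, 1, 4, 8 and 24 h were diluted in cold saline or vacuum filtered, then spiral-plated on BHI agar for 24 h at 35°C. Value is the log10 CFU/ml change from baseline at 24 h.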

Staphylococcus aureus [5] = assay: Antimicrobial activity against vancomycin-intermediate Staphylococcus aureus isolate MU50 assessed as bacterial count at 32 times MIC after 24 hrs by colony counting method; procedure, shortened: as §2
Staphylococcus aureus [6] = assay: Antimicrobial activity against vancomycin-intermediate Staphylococcus aureus isolate NJ992 assessed as bacterial count at 16 times MIC after 24 hrs by colony counting method; procedure, shortened: as §2
Staphylococcus aureus [7] = assay: Antimicrobial activity against vancomycin-intermediate Staphylococcus aureus isolate MU50 assessed as bacterial count at 4 times MIC after 24 hrs by colony counting method in presence of 50% human serum
Procedure, shortened: (§4)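 Triplicate 24-h time-kill in 50% human serum (heated 56°C 1 h, filtered) mixed with supplemented Mueller-Hinton broth, giving final 25 μg/ml Ca broth strength for TD-1792 and 50 for daptomycin. […] Samples from 0 to 24 h were counted on BHI agar (35°C, 24 h). Value is log10 CFU/ml change from baseline.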

Staphylococcus aureus [8] = assay: Antimicrobial activity against vancomycin-intermediate Staphylococcus aureus isolate MU50 assessed as bacterial count at 16 times MIC after 24 hrs by colony counting method in presence of 50% human serum; procedure, shortened: as §4
Staphylococcus aureus [9] = assay: Antimicrobial activity against vancomycin-intermediate Staphylococcus aureus isolate NJ992 assessed as bacterial count at 16 times MIC after 24 hrs by colony counting method in presence of 50% human serum
Procedure, shortened: (§5)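 Time-kill in triplicate, starting inoculum 5 × 10^6 CFU/ml from a mid-exponential culture. Medium was 50% heat-treated, filtered human serum plus 50% broth, final 25 SMHB for TD-1792 and 50 SMHB for daptomycin. Drug at multiples of MIC. Samples to 24 h were plated on BHI agar for 24 h at 35°C. Value is the log10 CFU/ml change from baseline at 24 h.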

Staphylococcus aureus [10] = assay: Antimicrobial activity against vancomycin-intermediate Staphylococcus aureus isolate NJ992 assessed as bacterial count at 32 times MIC after 24 hrs by colony counting method in presence of 50% human serum; procedure, shortened: as §4
Staphylococcus aureus [11] = assay: Antimicrobial activity against vancomycin-resistant Staphylococcus aureus isolate MI assessed as bacterial count at 4 times MIC after 24 hrs by colony counting method; procedure, shortened: as §3
Staphylococcus aureus [12] = assay: Antimicrobial activity against vancomycin-resistant Staphylococcus aureus isolate PA assessed as bacterial count at 32 times MIC after 24 hrs by colony counting method; procedure, shortened: as §3
Staphylococcus aureus [13] = assay: Antimicrobial activity against vancomycin-resistant Staphylococcus aureus isolate MI assessed as bacterial count at 4 times MIC after 24 hrs by colony counting method in presence of 50% human serum; procedure, shortened: as §5
Staphylococcus aureus [14] = assay: Antimicrobial activity against vancomycin-resistant Staphylococcus aureus isolate PA assessed as bacterial count at 8 times MIC after 24 hrs by colony counting method in presence of 50% human serum; procedure, shortened: as §5
Staphylococcus aureus [15] = assay: Antimicrobial activity against vancomycin-resistant Staphylococcus aureus isolate PA assessed as bacterial count at 32 times MIC after 24 hrs by colony counting method in presence of 50% human serum; procedure, shortened: as §5
Staphylococcus aureus [16] = assay: Antimicrobial activity against vancomycin-resistant Staphylococcus aureus isolate NY after 24 hrs by microdilution method
Procedure, shortened: (§6)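 Broth microdilution per CLSI, inoculum 5 × 10^5 CFU/ml, Mueller-Hinton broth with 12.5 μg/ml magnesium and 25 μg/ml calcium (SMHB). Daptomycin was instead tested in SMHB at physiologic calcium (final 1.1 to 1.3 mM). Incubation 24 h at 35°C; MIC read; run in duplicate. MBC from 5-μl samples of clear wells plated on BHI agar, 24 h at 35°C.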

Staphylococcus aureus [17] = assay: Antimicrobial activity against vancomycin-intermediate Staphylococcus aureus isolate NJ992 after 24 hrs by microdilution method; settings: isolate NJ992, 24 h; procedure, shortened: as §6
Staphylococcus aureus [18] = assay: Antimicrobial activity against vancomycin-resistant Staphylococcus aureus isolate MI after 24 hrs by microdilution method; procedure, shortened: as §6
Staphylococcus aureus [19] = assay: Antimicrobial activity against vancomycin-intermediate Staphylococcus aureus after 24 hrs by microdilution method in presence of 50% human serum; settings: for MBC / MIC50 / MIC90: Staphylococcus aureus, 24 h; procedure, shortened: as §1
Staphylococcus aureus [20] = assay: Antimicrobial activity against vancomycin-heteroresistant Staphylococcus aureus after 24 hrs by microdilution method; settings: Staphylococcus aureus, 24 h; procedure, shortened: as §6
Staphylococcus aureus [21] = assay: Antimicrobial activity against vancomycin-intermediate Staphylococcus aureus isolate MU50 after 24 hrs by microdilution method; settings: isolate MU50, 24 h; procedure, shortened: as §6
[22] = system: Staphylococcus haemolyticus; assay: Antimicrobial activity against vancomycin-intermediate Staphylococcus haemolyticus after 24 hrs by microdilution method in presence of 50% human serum; settings: for MBC / MIC50 / MIC90: Staphylococcus haemolyticus, 24 h
Procedure, shortened: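 Broth microdilution MIC/MBC (5 × 10^5 CFU/ml, 24 h, 35°C, duplicate) in 50% heat-treated (56°C, 1 h), filtered human serum plus supplemented Mueller-Hinton broth, with final broth strength 25 for TD-1792 and 50 for daptomycin. MBC was taken by plating clear wells on BHI agar.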

Compound	MBC (Staphylococcus aureus [1])	MIC50 (Staphylococcus aureus [1])	MIC90 (Staphylococcus aureus [1])	Ratio (Staphylococcus aureus [2])	log10CFU/ml (Staphylococcus aureus [3])	log10CFU/ml (Staphylococcus aureus [4])	log10CFU/ml (Staphylococcus aureus [5])	log10CFU/ml (Staphylococcus aureus [6])	log10CFU/ml (Staphylococcus aureus [7])	log10CFU/ml (Staphylococcus aureus [8])	log10CFU/ml (Staphylococcus aureus [9])	log10CFU/ml (Staphylococcus aureus [10])	log10CFU/ml (Staphylococcus aureus [11])	log10CFU/ml (Staphylococcus aureus [12])	log10CFU/ml (Staphylococcus aureus [13])	log10CFU/ml (Staphylococcus aureus [14])	log10CFU/ml (Staphylococcus aureus [15])	MBC (Staphylococcus aureus [16])	MIC (Staphylococcus aureus [16])	MBC (Staphylococcus aureus [17])	also measured
CCCCCCCCCC(=O)N[C@@H](Cc1c[nH]c2ccccc12)C(=O)N[C@H](CC(N)=O)C(=O)N[C@@H](CC(=O)O)C(=O)N[C@@H]1C(=O)NCC(=O)N[C@@H](CCCN)C(=O)N[C@@H](CC(=O)O)C(=O)N[C@H](C)C(=O)N[C@@H](CC(=O)O)C(=O)NCC(=O)N[C@H](CO)C(=O)N[C@@H]([C@H](C)CC(=O)O)C(=O)N[C@@H](CC(=O)c2ccccc2N)C(=O)O[C@@H]1C	1 µg/mL	1 µg/mL	4 µg/mL	2	3.02	5.12	5.12	4.68	4.01	5.09	5.03	5.04	4.59	5.1	2.53	5.11	5.11	0.125 µg/mL (≈ 0.0771 µM)	0.125 µg/mL (≈ 0.0771 µM)	1 µg/mL (≈ 0.617 µM)	MIC (Staphylococcus aureus [17]): 1 µg/mL (≈ 0.617 µM); MBC (Staphylococcus aureus [18]): 0.25 µg/mL (≈ 0.154 µM); MIC (Staphylococcus aureus [18]): 0.25 µg/mL (≈ 0.154 µM); MBC50 (Staphylococcus aureus [19]): 4 µg/mL; MBC90 (Staphylococcus aureus [19]): 8 µg/mL; MBC (Staphylococcus aureus [19]): 1 µg/mL; MIC50 (Staphylococcus aureus [19]): 1 µg/mL; MIC90 (Staphylococcus aureus [19]): 4 µg/mL; MBC (Staphylococcus aureus [20]): 0.25 µg/mL (≈ 0.154 µM); MIC50 (Staphylococcus aureus [20]): 1 µg/mL (≈ 0.617 µM); MIC90 (Staphylococcus aureus [20]): 1 µg/mL (≈ 0.617 µM); MBC (Staphylococcus aureus [21]): 1 µg/mL (≈ 0.617 µM); MIC (Staphylococcus aureus [21]): 1 µg/mL (≈ 0.617 µM); MBC50 [22]: 4 µg/mL; MBC90 [22]: 8 µg/mL; MBC [22]: 1 µg/mL; MIC50 [22]: 1 µg/mL; MIC90 [22]: 4 µg/mL
CN[C@H](CC(C)C)C(=O)N[C@H]1C(=O)N[C@@H](CC(N)=O)C(=O)N[C@H]2C(=O)N[C@H]3C(=O)N[C@H](C(=O)N[C@H](C(=O)NCCCO/N=C(\C(=O)N[C@@H]4C(=O)N5C(C(=O)[O-])=C(C[n+]6ccccc6)CS[C@H]45)c4nc(N)sc4Cl)c4cc(O)cc(O)c4-c4cc3ccc4O)[C@H](O)c3ccc(c(Cl)c3)Oc3cc2cc(c3O[C@@H]2O[C@H](CO)[C@@H](O)[C@H](O)[C@H]2O[C@H]2C[C@](C)(N)[C@H](O)[C@H](C)O2)Oc2ccc(cc2Cl)[C@H]1O	0.03 µg/mL	0.25 µg/mL	0.5 µg/mL	2	3.77	4.94	4.92	4.94	3.05	4.37	4.76	4.92	2.95	5.05	4.12	4.65	5.09	0.06 µg/mL (≈ 0.0303 µM)	0.03 µg/mL (≈ 0.0151 µM)	0.06 µg/mL (≈ 0.0303 µM)	MIC (Staphylococcus aureus [17]): 0.06 µg/mL (≈ 0.0303 µM); MBC (Staphylococcus aureus [18]): 0.5 µg/mL (≈ 0.252 µM); MIC (Staphylococcus aureus [18]): 0.25 µg/mL (≈ 0.126 µM); MBC50 (Staphylococcus aureus [19]): 0.25 µg/mL; MBC90 (Staphylococcus aureus [19]): 0.5 µg/mL; MBC (Staphylococcus aureus [19]): 0.03 µg/mL; MIC50 (Staphylococcus aureus [19]): 0.25 µg/mL; MIC90 (Staphylococcus aureus [19]): 0.5 µg/mL; MBC (Staphylococcus aureus [20]): 0.015 µg/mL (≈ 0.00756 µM); MIC50 (Staphylococcus aureus [20]): 0.06 µg/mL (≈ 0.0303 µM); MIC90 (Staphylococcus aureus [20]): 0.125 µg/mL (≈ 0.063 µM); MBC (Staphylococcus aureus [21]): 0.03 µg/mL (≈ 0.0151 µM); MIC (Staphylococcus aureus [21]): 0.03 µg/mL (≈ 0.0151 µM); MBC50 [22]: 0.25 µg/mL; MBC90 [22]: 0.5 µg/mL; MBC [22]: 0.03 µg/mL; MIC50 [22]: 0.25 µg/mL; MIC90 [22]: 0.5 µg/mL
